Measurements as given in PubChem BioAssay AID624313 (The Scripps Research Institute Molecular Screening Center, 2012).
Activity calls are given as the source filed them.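 The calls were made as follows: active = reporter absorbance over solvent-only wells above 1.25 at every tested dose; inactive = the rest.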

Tested on: HEK293 CYP11A1 promoter CAT reporter, ELISA absorbance
Assay: CYP11A1 reporter increase in DAX-1/SF-1 cells – cell-based, absorbance, CAT reporter, HEK293, counter-screen for DAX1 inhibitor project, late-stage follow-up (AID 624313)
Conditions: at 100 µM (top of the series)
How it was run: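 Test system: transfected HEK293 with CYP11A1-promoter CAT reporter / Doses: 3-point twofold dilution series, nominal top 100 µM / Detection: colorimetric enzyme immunoassay of CAT protein, absorbance / Read-out: CAT signal relative to DMSO-treated wells / Benchmarks: pSG5 empty-vector positive control, DMSO reference / Replication: triplicate per dose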

SMILES	relative activity ratio
Cn1c(=O)n(C)c2cc(C(=O)Nc3ccc4c(c3)OCCO4)ccc21	0.27 (inactive)
Cn1c(=O)n(C)c2cc(C(=O)Nc3ccc4c(c3)OCO4)ccc21	0.52 (inactive)
